Reference: PubChem BioAssay
Inconclusive results are not listed.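 How the source made its calls, unless noted: active means cell viability at or below a set limit in both duplicate runs, the limit being the all-compound median minus 4 SD (cut at about 23% in these data, passing the limit was not always enough); inconclusive means no clear call, values can overlap the other calls; inactive means the rest.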

Experiments:
[1] = S. cerevisiae growth inhibition in permissive medium (OD615), pilot counter-assay for S. cerevisiae lifespan shortening project, permissive growth control (AID 705;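 active means growth inhibition above 25% in both replicates, a cutoff set 3 SD above the mean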); conditions: OD615, 24 h, at 10 µM, active compounds read high
Outline: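 System: Engineered DeaD yeast | Buffer or medium: SC raffinose/galactose permissive medium | Incubation: Cells pre-grown 4 h, then 24 h compound exposure, 30 °C humidified | Measured by: Absorbance (optical density) at 615 nm | Read-out: Reduction in yeast growth (OD615)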

[2] = S. cerevisiae growth inhibition in restrictive medium, OD615, pilot screen, restrictive growth control, yeast lifespan reduction project (AID 706;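 active means growth inhibition above a set limit, 3 SD over mean compound inhibition, in both replicates, cut at about 43% in these data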;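 further: modified DeaD lifespan yeast strain shifted to restrictive glucose medium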); conditions: OD615, 48 h, at 10 µM, active compounds read high
Outline: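 Material: modified S. cerevisiae; Medium: glucose-based CSMM-D restrictive medium; Compound dosing: one concentration, 10 µM final, 0.25% DMSO; Incubation: 48 h compound exposure at 30 °C; Measured by: OD615.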

[3] = doxorubicin toxicity protection in MRP-1 cells – H69AR cells, CellTiter-Glo, duplicate, MRP-1 activator project, pilot screen (AID 807;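 active means viability increase at or above a cutoff of the median across tested compounds plus 3 SD, cut at about 8.5% in these data, passing the limit was not always enough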;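 further: compound pretreatment 18-22 h then 72 h combined with doxorubicin; 0% = doxorubicin alone and 100% = vehicle without doxorubicin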); conditions: H69AR viability with doxorubicin, CellTiter-Glo luminescence; at 10 µM; active compounds read high
[4] = viability of HCT116 without oncogenic beta-catenin – human colon tumor cells, pilot screen (AID 823); conditions: HCT116 beta-catenin knockout viability, CellTiter-Glo, 60 h; at 10 µM; active compounds read low;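 further: 0% = wells killed by 20 µM Hyamine and 100% = untreated DMSO cell wells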
[5] = viability of PTEN-null HCT116 cells – cell-based, HCT116 clonal line, CellTiter-Glo, pilot screen (AID 824;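 active means viability at or below 27.92% in each of two runs, the all-compound median minus 4 SD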;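 further: 0% = 20 µM Hyamine control and 100% = vehicle cell control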); conditions: HCT116 PTEN-deleted viability, 60 h, at 10 µM, active compounds read low
[6] = RAM pathway blockade in budding yeast – dse1pr::URA3 reporter, 5-FOA selection, pilot screen (AID 869;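 active means inhibition over a set limit, the all-compound mean plus 3 SD, in both replicate runs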;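 further: 0% = DMSO wells with no growth and 100% = 10 µM 1-NA-PP1 with full growth; RAM network block rescues cells from 5-FOA so hits raise OD615 growth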); conditions: S. cerevisiae dse1pr::URA3 5-FOA growth, OD615, 2 d; at 10 µM; active compounds read high; strain carries analog-sensitive mutant Cbk1 kinase
[7] = RAM signaling pathway blockade in yeast – S. cerevisiae, Pdr1DBD-CYC8 efflux-inhibited sensitized strain, primary screen (AID 1298;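 active means RAM network inhibition above 8.4% in each of two replicates, 3 SD over the compound average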;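 further: 0% = DMSO untreated cells without growth and 100% = 10 µM 1-NA-PP1 full growth; higher means more yeast growth rescued from 5-FOA killing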); conditions: S. cerevisiae cbk1-as DSE1-URA3 strain, 5-FOA growth OD615, 2 d; at 50 µM; active compounds read high

COc1ccc(S(=O)(=O)N2CCC(C(=O)NCCC3=CCCCC3)CC2)cc1OC
inactive: growth inhibition [1] -5.45% | growth inhibition [2] -0.575% | viability increase [3] -0.8% | viability [4] 96.2% | viability [5] 96.9% | inhibition [6] 1.67% | RAM network inhibition [7] 4.24%

CCOC(=O)N1CCN(c2c(Nc3ccc4c(c3)OCCO4)c(=O)c2=O)CC1
inactive: growth inhibition [1] 4.17% | growth inhibition [2] 4.07% | viability increase [3] -1.02% | viability [4] 105% | viability [5] 105% | inhibition [6] 1.1% | RAM network inhibition [7] 2.05%

Cc1c(NC(=O)C2CC=CCC2C(=O)O)c(=O)n(-c2ccccc2)n1C (stereo unspecified)
inactive: growth inhibition [1] -5.59% | growth inhibition [2] -6.86% | viability increase [3] -0.87% | viability [4] 101% | viability [5] 94.3% | inhibition [6] 1.54% | RAM network inhibition [7] 1.99%

COc1ccccc1NC(=O)C1=C(C)NC(=O)NC1c1ccccc1F (stereo unspecified)
inactive: growth inhibition [1] -7.88% | growth inhibition [2] -13.5% | viability increase [3] -0.75% | viability [4] 99.2% | viability [5] 107% | inhibition [6] 1.82% | RAM network inhibition [7] 2.41%

CC(C)(C)c1nc(CN2CCCCC2)cc(CN2CCCCC2)c1O
inactive: growth inhibition [1] -13.8% | growth inhibition [2] -12.6% | viability increase [3] -5.26% | viability [4] 70.8% | viability [5] 76.2% | inhibition [6] 0.505% | RAM network inhibition [7] 1.19%

Cc1c(C(=O)NCC2CCCO2)sc2nc(-c3ccc(F)cc3)cn12 (stereo unspecified)
inactive: growth inhibition [1] 3.06% | growth inhibition [2] 0.065% | viability increase [3] 1.26% | viability [4] 95.2% | viability [5] 97.3% | inhibition [6] 0.68% | RAM network inhibition [7] 3.33%

O=C1CCCCCN1Cc1nnc(SCc2nc3ccccc3s2)n1-c1ccccn1
inactive: growth inhibition [1] -3.83% | growth inhibition [2] 19.8% | viability increase [3] -3.45% | viability [4] 91.7% | viability [5] 95% | inhibition [6] 1.07% | RAM network inhibition [7] 2.7%

CCCOc1ccccc1C1NC(=O)NC(C)=C1C(=O)OCCOC(C)C (stereo unspecified)
inactive: growth inhibition [1] -12.9% | growth inhibition [2] -13.2% | viability increase [3] -2.17% | viability [4] 89.5% | viability [5] 91.4% | inhibition [6] 0.325% | RAM network inhibition [7] 5.61%

CC1=C(C(=O)OC(C)C)C(c2cccnc2)n2ncnc2N1 (stereo unspecified)
inactive: growth inhibition [1] -6.7% | growth inhibition [2] -11% | viability increase [3] 0.27% | viability [4] 101% | viability [5] 100% | inhibition [6] 0.07% | RAM network inhibition [7] 5.02%

Cc1cccc(NC(=O)CN2CCN(CC(=O)Nc3cccc(C)c3)CC2)c1
inactive: growth inhibition [1] -14.3% | growth inhibition [2] -10% | viability increase [3] -4.48% | viability [4] 90.1% | viability [5] 98% | inhibition [6] 0.165% | RAM network inhibition [7] 2.17%

O=C1NC(c2cccs2)C(C(=O)c2ccccc2)C(O)(C(F)(F)F)N1 (stereo unspecified)
inactive: growth inhibition [1] -0.14% | growth inhibition [2] -7.88% | viability increase [3] -0.03% | viability [4] 94.8% | viability [5] 90.4% | inhibition [6] 0.61% | RAM network inhibition [7] 0.87%

CCOCCCNC(=O)C(c1ccc(OC)cc1)N(Cc1ccc2c(c1)OCO2)C(=O)CNC(C)=O (stereo unspecified)
inactive: growth inhibition [1] -6.78% | growth inhibition [2] 3.73% | viability increase [3] 2.19% | viability [4] 104% | viability [5] 107% | inhibition [6] 1.34% | RAM network inhibition [7] 4.4%

CC(=O)Nc1ccc(S(=O)(=O)NC2=NCN(CCOC(=O)c3ccccc3)CN2)cc1
inactive: growth inhibition [1] -3.64% | growth inhibition [2] 5.12% | viability increase [3] -1.37% | viability [4] 92.7% | viability [5] 93.6% | inhibition [6] 1.29% | RAM network inhibition [7] 1.02%

Cc1c(=O)n(OCc2ccccc2)c2ccccc2[n+]1[O-]
inactive: growth inhibition [1] -0.885% | growth inhibition [2] 1.5% | viability increase [3] -3.92% | viability [4] 95.9% | viability [5] 95.8% | inhibition [6] 0.09% | RAM network inhibition [7] 9.74%

CCCCn1c(CNC(=O)CC)nc2ccccc21
inactive: growth inhibition [1] -4.54% | growth inhibition [2] -9.44% | viability increase [3] -2.1% | viability [4] 103% | viability [5] 102% | inhibition [6] 0.825% | RAM network inhibition [7] 1.89%

Cc1ccc(S(=O)(=O)N(CC(=O)N2CCCC2)C2CCCCC2)cc1
inactive: growth inhibition [1] -1.14% | growth inhibition [2] 10.9% | viability increase [3] -1.79% | viability [4] 99% | viability [5] 95% | inhibition [6] 0.685% | RAM network inhibition [7] 2.21%

CCN1C(=O)c2ccccc2Sc2ccc(C(=O)NCCN3CCOCC3)cc21
inactive: growth inhibition [1] -6.92% | growth inhibition [2] -7.4% | viability increase [3] -0.43% | viability [4] 110% | viability [5] 101% | inhibition [6] -0.985% | RAM network inhibition [7] 2.02%

CCOc1ccc(-n2c(SCC(=O)NCc3ccco3)nc3c([nH]c4ccccc43)c2=O)cc1
inactive: growth inhibition [1] -2.76% | growth inhibition [2] -7.4% | viability increase [3] -3.17% | viability [4] 68.5% | viability [5] 64.1% | inhibition [6] 1.14% | RAM network inhibition [7] 7.07%
